This note sets out measurements from ChEMBL document CHEMBL1124841, “Chalcones: a new class of antimitotic agents” (1990).

For one experiment, the system named is B16. As to the kind of experiment: The ratio of survival time for treated divided by survival time of control x 100 at a dose of 0.2 mg/kg in B16 melanoma cells. It is filed as functional, Mus musculus. The procedure, abridged: (§1)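 Mice inoculated ip on day 0 with 1 × 10^5 L1210 leukemia or B16 melanoma cells. Compounds given ip once daily on days 1-9, suspended or dissolved in 5% PVP. Survival time recorded and averaged per group. Value is mean survival of treated over control × 100.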

In the next experiment the test system is HeLa. As to the kind of experiment: In vitro antimitotic activity against HeLa cells after 6 hours exposure. It is filed as functional, Homo sapiens. The procedure, abridged:
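Asynchronous HeLa cells were exposed to compound continuously for 6 h. Mitotic index (cells in mitosis/cells counted) was scored on about 300 cells counted across three fields. The equivalent dose (ED) is the concentration giving the same mitotic index as the colchicine standard at 0.05 µg/mL.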

Another experiment has as its system L1210. Put plainly: The ratio of survival time for treated divided by survival time of control x 100 at a dose of 0.2 mg/kg in L1210 leukemia cells. It is filed as functional, Mus musculus. The procedure, abridged:
as §1

For `CC[C@]1(O)C[C@@H]2CN(CCc3c([nH]c4ccccc34)[C@@](C(=O)OC)(c3cc4c(cc3OC)N(C)[C@H]3[C@@](O)(C(=O)OC)[C@H](OC(C)=O)[C@]5(CC)C=CCN6CC[C@]43[C@@H]65)C2)C1` [VINBLASTINE], the values for the T/C in the experiment with B16 and in the experiment on L1210 were 180% and 140%, respectively. For the same compound, the ED in the experiment on HeLa came to 0.0015 µg/mL.
